From ChEMBL document CHEMBL1139931, “Synthesis and structure-activity relationships of novel pyrimido[1,2-b]indazoles as potential anticancer agents against A-549 cell lines” (2007)

Test system: A549
Assay: Anticancer activity against human A549 cells at 1 nM after 12 hrs
Type: functional
Conditions: A549, 12 h
In short: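 A-549 cells seeded at 10,000 cells/well in 96-well plates, recovered overnight in 5% CO2, then exposed 12 h to compound at 1 nM/ml (in 1% DMSO in PBS). MTT added from a 5 mg/ml PBS stock, 5 h at 37 °C, medium removed, formazan dissolved in DMSO for 5 min at 37 °C. Growth inhibition read at 550 nm; duplicate runs.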

Row | SMILES | inhibition at 0.001 µM [%]
1 | CCOC(=O)c1cnc2c3c(-c4ccccc4)cc(C(F)(F)F)c(C#N)c3nn2c1O | 8.24
2 | N#Cc1c(C(F)(F)F)cc(-c2ccccc2)c2c1nn1c(-c3ccccc3)cc(-c3ccccc3)nc21 | 5.96
3 | N#Cc1c(C(F)(F)F)cc(-c2ccccc2)c2c1nn1c(C(F)(F)F)cc(C(F)(F)F)nc21 | 10.2
4 | Cc1cc(-c2ccccc2)n2nc3c(C#N)c(C(F)(F)F)cc(-c4ccccc4)c3c2n1 | 4.8
5 | Cc1cc(C)n2nc3c(C#N)c(-c4ccccc4)cc(C(F)(F)F)c3c2n1 | 3.74
6 | Cc1cc(-c2ccccc2)nc2c3c(C(F)(F)F)cc(-c4ccccc4)c(C#N)c3nn12 | 13.3
7 | N#Cc1c(-c2ccccc2)cc(C(F)(F)F)c2c1nn1c(C(F)(F)F)cc(C(F)(F)F)nc21 | 4.54
8 | Cc1cc(=O)n2nc3c(C#N)c(C(F)(F)F)cc(-c4ccccc4)c3c2[nH]1 | 0.44
9 | N#Cc1c(C(F)(F)F)cc(-c2ccccc2)c2c1nn1c(C(F)(F)F)cc(-c3ccccc3)nc21 | 8.9
10 | N#Cc1c(-c2ccccc2)cc(C(F)(F)F)c2c1nn1c(C(F)(F)F)cc(-c3ccccc3)nc21 | 16.2
11 | CCOC(=O)c1cnc2c3c(C(F)(F)F)cc(-c4ccccc4)c(C#N)c3nn2c1N | 10.7
12 | Cc1ccc(-c2cc(C(F)(F)F)n3nc4c(C#N)c(C(F)(F)F)cc(-c5ccccc5)c4c3n2)cc1 | 6.77
13 | Cc1cc(C(F)(F)F)n2nc3c(C#N)c(C(F)(F)F)cc(-c4ccccc4)c3c2n1 | 6.44
14 | CCOC(=O)c1cnc2c3c(-c4ccccc4)cc(C(F)(F)F)c(C#N)c3nn2c1N | 11
15 | COc1cc([C@@H]2c3cc4c(cc3[C@@H](O[C@@H]3O[C@@H]5CO[C@@H](C)O[C@H]5[C@H](O)[C@H]3O)[C@H]3COC(=O)[C@H]23)OCO4)cc(OC)c1O [ETOPOSIDE] | 1.15
